Biological target: SSTR2 (Rattus norvegicus, UniProt P30680)
Assay type: binding
Details: Re-cyclized analogues, in vitro, AR42J cells
Procedure, shortened: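 Trypsinized rat AR42J pancreatic carcinoma cells, 2 × 10⁶/well in RPMI 1640, were incubated 2 h at 37 °C (5% CO₂) with HPLC-purified ¹¹¹In-DOTA-TIDE (0.2 μCi/well) and test compound at 10⁻⁴ to 10⁻¹³ M, in triplicate. Cells were pelleted, washed three times with 4 °C medium, and counted for γ radioactivity. IC₅₀ was taken from sigmoidal fits of % bound tracer vs log concentration.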

Sequence of SSTR2 (P30680 whole entry): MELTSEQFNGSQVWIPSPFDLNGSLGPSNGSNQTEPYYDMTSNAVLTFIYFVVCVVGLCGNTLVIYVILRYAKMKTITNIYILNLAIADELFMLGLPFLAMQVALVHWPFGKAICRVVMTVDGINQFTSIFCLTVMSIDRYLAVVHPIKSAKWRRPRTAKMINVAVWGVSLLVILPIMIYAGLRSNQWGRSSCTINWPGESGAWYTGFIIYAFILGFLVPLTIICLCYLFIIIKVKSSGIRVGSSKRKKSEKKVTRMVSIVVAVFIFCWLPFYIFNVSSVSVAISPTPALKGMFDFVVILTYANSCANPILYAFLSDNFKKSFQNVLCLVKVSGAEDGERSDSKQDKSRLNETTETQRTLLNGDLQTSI

Ac-Cys-Cys-Tyr-DTrp-Lys-Thr-Cys-Thr(OH) [analogue 4]
affinity toward somatostatin subtype 2 receptors (in words): moderate affinity
